# Results published in ChEMBL document CHEMBL1126604, “Synthesis and antiviral activity of 5-thien-2-yl-2'-deoxyuridine analogues” (1993).
# Legend:
# Assay type in all cases: functional
# [1] = system: Human alphaherpesvirus 2; experiment: Minimum inhibitory concentration required to reduce herpes simplex virus-2 (HSV-2 (G)) virus-induced cytopathicity by 50%
# [2] = system: Human alphaherpesvirus 3; experiment: Minimum inhibitory concentration required to reduce TK-VZV (YS/R) virus-induced cytopathicity by 50%
# [3] = system: Vesicular stomatitis virus; experiment: Minimum inhibitory concentration required to reduce VSV virus-induced cytopathicity by 50%
# [4] = system: Human alphaherpesvirus 3; experiment: Minimum inhibitory concentration required to reduce Varicella-Zoster virus (VZV (Oka)) virus-induced cytopathicity by 50%
# [5] = system: Human alphaherpesvirus 2; experiment: Minimum inhibitory concentration required to reduce herpes simplex virus-2 (HSV-2 (196)) virus-induced cytopathicity by 50%
# [6] = system: Cytomegalovirus; experiment: Minimum inhibitory concentration required to reduce cytomegalo virus (CMV (AD-169)) virus-induced cytopathicity by 50%; conditions: Human betaherpesvirus 5
# [7] = system: Human alphaherpesvirus 1; experiment: Minimum inhibitory concentration required to reduce herpes simplex virus-1 (HSV-1 (KOS)) virus-induced cytopathicity by 50%
# [8] = system: Cell line; experiment: Minimum concentration required to cause a microscopically detectable alteration of cell morphology; conditions: Homo sapiens
# In short: (§1)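 Cytotoxicity read as the minimum concentration causing a microscopically detectable alteration of normal cell morphology. Cells were human embryonic skin-muscle (E6SM) or human embryonic lung (HEL), seeded in 96-well plates.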
# [9] = system: Vaccinia virus; experiment: Minimum inhibitory concentration required to reduce vaccinia virus (VV) virus-induced cytopathicity by 50%; conditions: Orthopoxvirus vaccinia
# [10] = system: Human alphaherpesvirus 1; experiment: Minimum inhibitory concentration required to reduce herpes simplex virus-1 (HSV-1 (F)) virus-induced cytopathicity by 50%
# [11] = (§2) Minimum inhibitory concentration required to reduce virus-induced cell growth by 50%; conditions: Homo sapiens
# [12] = system: Human alphaherpesvirus 1; experiment: Minimum inhibitory concentration required to reduce herpes simplex virus-1 (HSV-1 (McIntyre)) virus-induced cytopathicity by 50%
# [13] = system: Human alphaherpesvirus 2; experiment: Minimum inhibitory concentration required to reduce herpes simplex virus-2 (HSV-2 (Lyons)) virus-induced cytopathicity by 50%
# [14] = system: Human alphaherpesvirus 1; experiment: Minimum inhibitory concentration required to reduce thymidine kinase deficient-HSV-1 (VMW 1837) virus-induced cytopathicity by 50%
# [15] = system: Human alphaherpesvirus 1; experiment: Minimum inhibitory concentration required to reduce thymidine kinase deficient-HSV-1 (B2006) virus-induced cytopathicity by 50%
# [16] = system: Cytomegalovirus; experiment: Minimum inhibitory concentration required to reduce cytomegalo virus (CMV (Davis)) virus-induced cytopathicity by 50%; conditions: Human betaherpesvirus 5
# [17] = system: Human alphaherpesvirus 3; experiment: Minimum inhibitory concentration required to reduce TK-VZV (07-1) virus-induced cytopathicity by 50%
# [18] = system: Human alphaherpesvirus 1; experiment: Minimum inhibitory concentration required to reduce TK-HSV-1 (B2006) virus-induced cytopathicity by 50%
# [19] = system: Mus musculus; experiment: Survival of mice after intraperitoneal infection with HSV-1 (KOS) and oral administration of 25 mg/kg at day 0
# In short: (§3)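 Mice were infected intraperitoneally with HSV-1 (KOS), 10 mice per group. Drug was given by oral gavage once daily for 5 days, starting on the day of infection, at 25, 100 or 250 mg/kg per day. Vehicle was a 90:10 suspension of Sirupus Simplex and propylene glycol; the placebo group got the same syrup. Surviving mice were counted over 20 days.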
# [20] = system: Mus musculus; experiment: Survival of mice after intraperitoneal infection with HSV-1 (KOS) and oral administration of 100 mg/kg at day 0; in short: as §3
# [21] = system: Mus musculus; experiment: Survival of mice after intraperitoneal infection with HSV-1 (KOS) and oral administration of 100 mg/kg at day 12; in short: as §3
# [22] = system: Mus musculus; experiment: Survival of mice after intraperitoneal infection with HSV-1 (KOS) and oral administration of 25 mg/kg at day 20; in short: as §3
# [23] = system: Mus musculus; experiment: Survival of mice after intraperitoneal infection with HSV-1 (KOS) and oral administration of 250 mg/kg at day 20; in short: as §3
# [24] = system: Mus musculus; experiment: Survival of mice after intraperitoneal infection with HSV-1 (KOS) and oral administration of 100 mg/kg at day 3; in short: as §3
# [25] = system: Mus musculus; experiment: Survival of mice after intraperitoneal infection with HSV-1 (KOS) and oral administration of 250 mg/kg at day 6; in short: as §3
# [26] = system: Mus musculus; experiment: Survival of mice after intraperitoneal infection with HSV-1 (KOS) and oral administration of 100 mg/kg at day 20; in short: as §3
# [27] = system: Mus musculus; experiment: Survival of mice after intraperitoneal infection with HSV-1 (KOS) and oral administration of 25 mg/kg at day 9; in short: as §3
# [28] = system: Mus musculus; experiment: Survival of mice after intraperitoneal infection with HSV-1 (KOS) and oral administration of 250 mg/kg at day 9; in short: as §3
# [29] = system: Mus musculus; experiment: Survival of mice after intraperitoneal infection with HSV-1 (KOS) and oral administration of 100 mg/kg at day 9; in short: as §3
# [30] = system: Mus musculus; experiment: Survival of mice after intraperitoneal infection with HSV-1 (KOS) and oral administration of 25 mg/kg at day 12; in short: as §3
# [31] = system: Mus musculus; experiment: Survival of mice after intraperitoneal infection with HSV-1 (KOS) and oral administration of 25 mg/kg at day 3; in short: as §3
# [32] = system: Mus musculus; experiment: Survival of mice after intraperitoneal infection with HSV-1 (KOS) and oral administration of 100 mg/kg at day 6; in short: as §3
# [33] = system: Mus musculus; experiment: Survival of mice after intraperitoneal infection with HSV-1 (KOS) and oral administration of 250 mg/kg at day 0; in short: as §3
# [34] = system: Mus musculus; experiment: Survival of mice after intraperitoneal infection with HSV-1 (KOS) and oral administration of 250 mg/kg at day 3; in short: as §3
# [35] = system: Mus musculus; experiment: Survival of mice after intraperitoneal infection with HSV-1 (KOS) and oral administration of 250 mg/kg at day 12; in short: as §3
# [36] = system: Mus musculus; experiment: Survival of mice after intraperitoneal infection with HSV-1 (KOS) and oral administration of 25 mg/kg at day 6; in short: as §3
# [37] = system: Cell line; experiment: Minimum concentration required to cause a microscopically detectable alteration of human cells morphology; in short: as §1
# [38] = system: Cell line; experiment: as §2; conditions: Homo sapiens
# In short: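 Cytotoxicity was measured as inhibition of cell growth in E6SM or HEL cells seeded in 96-well plates.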
smiles,measurement,setting,value
Cc1ccc(-c2cn([C@H]3C[C@H](O)[C@@H](CO)O3)c(=O)[nH]c2=O)s1,MIC,[1],50 µg/mL
same,MIC,[2],> 40 µg/mL
same,MIC,[3],> 400 µg/mL
same,MIC,[4],0.08 µg/mL
same,MIC,[5],150 µg/mL
same,MIC,[6],> 40 µg/mL
same,MIC,[7],0.2 µg/mL
same,MIC,[8],> 200 µg/mL
same,MIC,[9],> 200 µg/mL
same,MIC,[10],0.2 µg/mL
same,MIC,[11],> 50 µg/mL
same,MIC,[12],0.7 µg/mL
same,MIC,[13],20 µg/mL
same,MIC,[14],150 µg/mL
same,MIC,[15],400 µg/mL
same,MIC,[16],> 40 µg/mL
same,MIC,[17],> 40 µg/mL
C#Cc1ccc(-c2cn([C@H]3C[C@H](O)[C@@H](CO)O3)c(=O)[nH]c2=O)s1,MIC,[1],> 200 µg/mL
same,MIC,[2],17 µg/mL
same,MIC,[3],> 200 µg/mL
same,MIC,[4],0.25 µg/mL
same,MIC,[5],> 200 µg/mL
same,MIC,[6],> 10 µg/mL
same,MIC,[7],0.4 µg/mL
same,MIC,[8],400 µg/mL
same,MIC,[9],> 200 µg/mL
same,MIC,[10],0.2 µg/mL
same,MIC,[11],14 µg/mL
same,MIC,[12],0.2 µg/mL
same,MIC,[13],> 200 µg/mL
same,MIC,[14],> 200 µg/mL
same,MIC,[18],> 200 µg/mL
same,MIC,[16],> 10 µg/mL
same,MIC,[17],5 µg/mL
C=Cc1ccc(-c2cn([C@H]3C[C@H](O)[C@@H](CO)O3)c(=O)[nH]c2=O)s1,MIC,[1],> 200 µg/mL
same,MIC,[2],10 µg/mL
same,MIC,[3],> 200 µg/mL
same,MIC,[4],7 µg/mL
same,MIC,[6],> 1 µg/mL
same,MIC,[7],1 µg/mL
same,MIC,[8],400 µg/mL
same,MIC,[9],70 µg/mL
same,MIC,[11],3.5 µg/mL
same,MIC,[14],> 200 µg/mL
same,MIC,[15],> 200 µg/mL
same,MIC,[16],> 1 µg/mL
same,MIC,[17],7 µg/mL
O=c1[nH]c(=O)n([C@H]2C[C@H](O)[C@@H](CO)O2)cc1-c1ccc(I)s1,MIC,[1],> 40 µg/mL
same,MIC,[2],40 µg/mL
same,MIC,[3],> 40 µg/mL
same,MIC,[4],0.07 µg/mL
same,MIC,[6],> 40 µg/mL
same,MIC,[7],0.04 µg/mL
same,MIC,[8],100 µg/mL
same,MIC,[9],> 40 µg/mL
same,MIC,[11],> 50 µg/mL
same,MIC,[14],> 40 µg/mL
same,MIC,[15],> 40 µg/mL
same,MIC,[16],> 40 µg/mL
same,MIC,[17],10 µg/mL
O=c1[nH]c(=O)n(C2O[C@H](CO)[C@@H](O)[C@@H]2O)cc1-c1ccc(Br)s1 (stereo not given in full),MIC,[1],70 µg/mL
same,No. of mice,[19],10
same,No. of mice,[20],10
same,No. of mice,[21],1
same,MIC,[2],40 µg/mL
same,MIC,[3],> 100 µg/mL
same,MIC,[4],0.05 µg/mL
same,MIC,[5],70 µg/mL
same,No. of mice,[22],2
same,MIC,[6],30 µg/mL
same,MIC,[7],0.08 µg/mL
same,No. of mice,[23],5
same,No. of mice,[24],10
same,No. of mice,[25],8
same,MIC,[8],> 40 µg/mL
same,No. of mice,[26],1
same,No. of mice,[27],2
same,MIC,[9],20 µg/mL
same,MIC,[10],0.07 µg/mL
same,MIC,[11],> 50 µg/mL
same,No. of mice,[28],5
same,No. of mice,[29],1
same,MIC,[12],0.02 µg/mL
same,No. of mice,[30],2
same,MIC,[13],20 µg/mL
same,No. of mice,[31],10
same,MIC,[14],> 100 µg/mL
same,No. of mice,[32],8
same,No. of mice,[33],10
same,No. of mice,[34],10
same,MIC,[15],> 100 µg/mL
same,MIC,[16],35 µg/mL
same,No. of mice,[35],5
same,MIC,[17],40 µg/mL
same,No. of mice,[36],10
O=c1[nH]c(=O)n([C@H]2C[C@H](O)[C@@H](CO)O2)cc1-c1ccc([N+](=O)[O-])s1,MIC,[37],> 200 µg/mL
same,MIC,[1],150 µg/mL
same,MIC,[2],> 40 µg/mL
same,MIC,[3],> 200 µg/mL
same,MIC,[4],7 µg/mL
same,MIC,[6],> 40 µg/mL
same,MIC,[7],2 µg/mL
same,MIC,[9],150 µg/mL
same,MIC,[38],> 50 µg/mL
same,MIC,[14],150 µg/mL
same,MIC,[15],> 200 µg/mL
same,MIC,[16],> 40 µg/mL
same,MIC,[17],40 µg/mL
O=c1[nH]c(=O)n([C@H]2C[C@H](O)[C@@H](CO)O2)cc1-c1ccoc1,MIC,[37],> 40 µg/mL
same,MIC,[1],150 µg/mL
same,MIC,[2],> 40 µg/mL
same,MIC,[3],> 200 µg/mL
same,MIC,[4],50 µg/mL
same,MIC,[5],150 µg/mL
same,MIC,[6],80 µg/mL
same,MIC,[7],0.5 µg/mL
same,MIC,[9],> 40 µg/mL
same,MIC,[10],0.5 µg/mL
same,MIC,[11],> 50 µg/mL
same,MIC,[12],0.07 µg/mL
same,MIC,[13],30 µg/mL
same,MIC,[14],> 200 µg/mL
same,MIC,[15],100 µg/mL
same,MIC,[16],80 µg/mL
same,MIC,[17],> 40 µg/mL
